{"source": "ChEMBL document CHEMBL2407036", "about": "“Flow Synthesis and Biological Studies of an Analgesic Adamantane Derivative That Inhibits P2X7-Evoked Glutamate Release” (ACS Med Chem Lett, 2013)", "key": {"Rattus norvegicus [1]": {"test_system": "Rattus norvegicus", "assay": "Antinociceptive activity against carrageenan-induced hyperalgesia in rat assessed as paw pressure at 10 mg/kg, po measured after 15 mins (reference value: 32.8 +/- 2.9 g)", "type": "functional", "how_it_was_run": "(§1)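 Rats received intraplantar carrageenan before oral dosing. Paw-pressure withdrawal threshold (g) was measured before treatment and at 15, 30, 60 and 90 min after it. Carrageenan-injected rats given vehicle served as reference, with saline-injected rats as a further control.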"}, "Rattus norvegicus [2]": {"species": "Rattus norvegicus", "assay": "Inhibition of K+ depolarization-induced [3H]D-aspartate efflux in Sprague-Dawley rat synaptosome preincubated at 50 uM for 8 mins by liquid scintillation counting", "type": "functional, tissue-based", "conditions": "Brain", "how_it_was_run": "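Purified rat cerebrocortical synaptosomes were loaded with [3H]D-aspartate and superfused. Compound was added 8 min before K+ depolarization, which was applied as KCl for 120 s during superfusion. Evoked tritium efflux was measured. Data are mean ± SEM of 3–12 independent experiments in triplicate.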"}, "Rattus norvegicus [3]": {"test_system": "Rattus norvegicus", "assay": "Antinociceptive activity against carrageenan-induced hyperalgesia in rat assessed as paw pressure at 3 mg/kg, po measured after 30 mins (reference value: 30.6 +/- 3.2 g)", "type": "functional", "how_it_was_run": "as §1"}, "Mus musculus [4]": {"test_system": "Mus musculus", "assay": "Analgesic activity in Swiss albino mouse assessed as inhibition of acetic acid-induced abdominal contraction at 10 mg/kg, po measured after 30 mins in presence of naxolone", "type": "functional, organism-based", "design": "dose 10 mg/kg", "conditions": "Abdominal cavity"}, "Rattus norvegicus [5]": {"test_system": "Rattus norvegicus", "assay": "Antinociceptive activity against carrageenan-induced hyperalgesia in rat assessed as paw pressure at 20 mg/kg, po measured after 60 mins (reference value: 31.8 +/- 2.2 g)", "type": "functional", "how_it_was_run": "as §1"}, "[6]": {"biological_target": "T1, Prostaglandin G/H synthase 2 (Homo sapiens) (UniProt P35354)", "T1 sequence (whole entry)": "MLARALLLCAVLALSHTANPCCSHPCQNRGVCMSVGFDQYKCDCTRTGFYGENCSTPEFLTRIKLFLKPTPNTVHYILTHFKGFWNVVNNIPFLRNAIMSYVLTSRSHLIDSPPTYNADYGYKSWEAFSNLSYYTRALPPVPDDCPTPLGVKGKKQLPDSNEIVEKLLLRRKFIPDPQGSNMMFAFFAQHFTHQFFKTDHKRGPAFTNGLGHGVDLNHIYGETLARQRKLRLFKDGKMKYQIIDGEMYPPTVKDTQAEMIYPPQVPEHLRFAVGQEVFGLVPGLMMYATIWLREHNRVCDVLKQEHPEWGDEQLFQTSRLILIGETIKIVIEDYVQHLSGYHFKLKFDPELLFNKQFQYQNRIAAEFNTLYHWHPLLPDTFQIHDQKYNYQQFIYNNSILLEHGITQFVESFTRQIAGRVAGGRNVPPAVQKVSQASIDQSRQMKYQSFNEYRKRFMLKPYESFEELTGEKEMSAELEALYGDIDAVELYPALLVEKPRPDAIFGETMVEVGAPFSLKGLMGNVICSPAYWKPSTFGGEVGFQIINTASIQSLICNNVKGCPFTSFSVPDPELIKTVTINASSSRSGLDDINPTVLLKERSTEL", "assay": "Inhibition of COX-2 (unknown origin)"}, "Rattus norvegicus [7]": {"test_system": "Rattus norvegicus", "assay": "Antinociceptive activity against carrageenan-induced paw edema in rat assessed as paw edema volume at 20 mg/kg, po measured after 30 mins (reference value: 2.71+/- 0.08 ml)", "type": "functional"}, "[8]": {"biological_target": "T2, P2X purinoceptor 7 (Rattus norvegicus) (UniProt Q64663)", "T2 sequence (whole entry)": "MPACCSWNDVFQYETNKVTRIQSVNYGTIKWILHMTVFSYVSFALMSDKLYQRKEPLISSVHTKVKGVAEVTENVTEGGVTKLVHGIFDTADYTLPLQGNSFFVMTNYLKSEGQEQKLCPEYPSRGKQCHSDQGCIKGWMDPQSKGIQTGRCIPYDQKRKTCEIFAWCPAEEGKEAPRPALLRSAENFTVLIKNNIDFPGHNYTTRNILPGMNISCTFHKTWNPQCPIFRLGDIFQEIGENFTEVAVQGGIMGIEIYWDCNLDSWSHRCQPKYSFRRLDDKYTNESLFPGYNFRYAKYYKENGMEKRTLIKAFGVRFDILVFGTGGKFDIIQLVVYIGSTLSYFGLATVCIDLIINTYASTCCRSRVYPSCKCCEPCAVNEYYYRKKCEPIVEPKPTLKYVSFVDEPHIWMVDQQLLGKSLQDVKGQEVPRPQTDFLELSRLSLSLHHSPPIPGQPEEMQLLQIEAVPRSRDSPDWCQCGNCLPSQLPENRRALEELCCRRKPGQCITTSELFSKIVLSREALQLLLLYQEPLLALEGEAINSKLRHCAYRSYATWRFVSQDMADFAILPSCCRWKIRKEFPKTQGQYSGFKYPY", "conditions": "Brain, 50 uM"}, "[9]": {"biological_target": "Prostaglandin G/H synthase 1 (Homo sapiens) (UniProt P23219)", "sequence (P23219 whole entry)": "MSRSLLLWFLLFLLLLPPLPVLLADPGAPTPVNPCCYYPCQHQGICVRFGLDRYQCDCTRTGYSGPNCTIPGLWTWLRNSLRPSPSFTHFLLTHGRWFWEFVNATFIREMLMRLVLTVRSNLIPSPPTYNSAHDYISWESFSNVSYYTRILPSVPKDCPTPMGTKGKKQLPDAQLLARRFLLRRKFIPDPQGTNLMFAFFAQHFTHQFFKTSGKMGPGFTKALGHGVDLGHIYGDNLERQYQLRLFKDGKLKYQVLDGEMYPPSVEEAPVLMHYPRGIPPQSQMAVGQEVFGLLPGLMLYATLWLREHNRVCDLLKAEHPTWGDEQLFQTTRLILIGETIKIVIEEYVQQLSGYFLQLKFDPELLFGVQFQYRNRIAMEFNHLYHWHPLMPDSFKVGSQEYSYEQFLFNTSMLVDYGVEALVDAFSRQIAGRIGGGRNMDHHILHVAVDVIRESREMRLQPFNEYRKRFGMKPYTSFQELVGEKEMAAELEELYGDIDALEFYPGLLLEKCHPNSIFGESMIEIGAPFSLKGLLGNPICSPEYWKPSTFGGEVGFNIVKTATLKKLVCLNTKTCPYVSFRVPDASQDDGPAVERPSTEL", "assay": "Inhibition of COX-1 (unknown origin)"}, "[10]": {"biological_target": "T2, P2X purinoceptor 7 (Rattus norvegicus)", "conditions": "Brain, 50 uM", "remark": "listed apart in the source"}, "Rattus norvegicus [11]": {"test_system": "Rattus norvegicus", "assay": "Antinociceptive activity against carrageenan-induced hyperalgesia in rat assessed as paw pressure at 10 mg/kg, po measured after 60 mins (reference value: 31.8 +/- 2.2 g)", "type": "functional", "how_it_was_run": "as §1"}, "Rattus norvegicus [12]": {"test_system": "Rattus norvegicus", "assay": "Antinociceptive activity against carrageenan-induced paw edema in rat assessed as paw edema volume at 3 mg/kg, po measured after 30 mins (reference value: 2.71+/- 0.08 ml)", "type": "functional"}, "Rattus norvegicus [13]": {"test_system": "Rattus norvegicus", "assay": "Antinociceptive activity against carrageenan-induced hyperalgesia in rat assessed as paw pressure at 3 mg/kg, po measured after 15 mins (reference value: 32.8 +/- 2.9 g)", "type": "functional", "how_it_was_run": "as §1"}, "Rattus norvegicus [14]": {"test_system": "Rattus norvegicus", "assay": "Antinociceptive activity against carrageenan-induced hyperalgesia in rat assessed as paw pressure at 3 mg/kg, po measured after 60 mins (reference value: 31.8 +/- 2.2 g)", "type": "functional", "how_it_was_run": "as §1"}, "Rattus norvegicus [15]": {"test_system": "Rattus norvegicus", "assay": "Antinociceptive activity against carrageenan-induced hyperalgesia in rat assessed as paw pressure at 10 mg/kg, po measured after 90 mins (reference value: 34.8 +/- 3.1 g)", "type": "functional", "how_it_was_run": "as §1"}, "Rattus norvegicus [16]": {"test_system": "Rattus norvegicus", "assay": "Antinociceptive activity against carrageenan-induced hyperalgesia in rat assessed as paw pressure at 10 mg/kg, po measured after 30 mins (reference value: 30.6 +/- 3.2 g)", "type": "functional", "how_it_was_run": "as §1"}, "Rattus norvegicus [17]": {"test_system": "Rattus norvegicus", "assay": "Antinociceptive activity against carrageenan-induced hyperalgesia in rat assessed as paw pressure at 20 mg/kg, po measured after 15 mins (reference value: 32.8 +/- 2.9 g)", "type": "functional", "how_it_was_run": "as §1"}, "Rattus norvegicus [18]": {"test_system": "Rattus norvegicus", "assay": "Antinociceptive activity against carrageenan-induced hyperalgesia in rat assessed as paw pressure at 20 mg/kg, po measured after 30 mins (reference value: 30.6 +/- 3.2 g)", "type": "functional", "how_it_was_run": "as §1"}, "P2X purinoceptor 7": {"biological_target": "T3, P2X purinoceptor 7 (Rattus norvegicus, UniProt Q64663)", "T3 sequence (Q64663 whole entry)": "T2 sequence (whole entry)", "assay": "Antagonist activity at P2X7 in Sprague-Dawley rat synaptosome assessed as inhibition of BzATP-induced [3H]D-aspartate efflux compound preincubated for 8 mins by liquid scintillation counting", "design": "species or system Brain", "how_it_was_run": "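Purified rat cerebrocortical synaptosomes loaded with [3H]D-aspartate and superfused. 100 μM BzATP added for 120 s. Compound added 8 min before BzATP. Ca2+-free conditions used medium with 0.5 mM EGTA, added 18 min before BzATP. Log concentration–response for inhibition of evoked efflux. Mean ± SEM of 3−12 independent experiments in triplicate.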"}, "Rattus norvegicus [19]": {"test_system": "Rattus norvegicus", "assay": "Antinociceptive activity against carrageenan-induced hyperalgesia in rat assessed as paw pressure at 3 mg/kg, po measured after 90 mins (reference value: 34.8 +/- 3.1 g)", "type": "functional", "how_it_was_run": "as §1"}, "Mus musculus [20]": {"test_system": "Mus musculus", "assay": "Analgesic activity in Swiss albino mouse assessed as inhibition of acetic acid-induced abdominal contraction at 10 mg/kg, po measured after 30 mins in presence of SR-141716A", "type": "functional, organism-based", "design": "dose 10 mg/kg", "conditions": "Abdominal cavity"}, "Mus musculus [21]": {"test_system": "Mus musculus", "assay": "Analgesic activity in Swiss albino mouse assessed as inhibition of acetic acid-induced abdominal contraction at 3 mg/kg, po measured after 30 mins", "type": "functional, organism-based", "design": "dose 3 mg/kg", "conditions": "Abdominal cavity", "how_it_was_run": "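Writhing was induced in Swiss albino mice with 0.6% acetic acid. Drugs were given p.o. 30 min before the test. Writhes were counted at 30 and 60 min and compared with vehicle-treated controls.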"}, "Rattus norvegicus [22]": {"test_system": "Rattus norvegicus", "assay": "Antinociceptive activity against carrageenan-induced paw edema in rat assessed as paw edema volume at 10 mg/kg, po measured after 30 mins (reference value: 2.71+/- 0.08 ml)", "type": "functional"}, "Rattus norvegicus [23]": {"test_system": "Rattus norvegicus", "assay": "Antinociceptive activity against carrageenan-induced hyperalgesia in rat assessed as paw pressure at 20 mg/kg, po measured after 90 mins (reference value: 34.8 +/- 3.1 g)", "type": "functional", "how_it_was_run": "as §1"}, "[24]": {"biological_target": "T2, P2X purinoceptor 7 (Rattus norvegicus)", "conditions": "Brain, 50 uM", "remark": "listed apart in the source"}, "Mus musculus [25]": {"test_system": "Mus musculus", "assay": "Analgesic activity in Swiss albino mouse assessed as inhibition of acetic acid-induced abdominal contraction at 20 to 60 mg/kg, po measured after 30 mins", "type": "functional, organism-based", "conditions": "Abdominal cavity"}}, "note": "Active and inactive are the calls of the source."}
{"compound": "O=C(NC1(C(=O)NC2CC2)C2CC3CC(C2)CC1C3)c1ccccc1", "note": "(stereo unspecified)", "values": [{"measurement": "Activity", "setting": "Rattus norvegicus [1]", "value": 44.2, "unit": "g"}, {"measurement": "inhibition", "setting": "Rattus norvegicus [2]", "value": "inactive"}, {"measurement": "Activity", "setting": "Rattus norvegicus [3]", "value": 40.8, "unit": "g"}, {"measurement": "inhibition", "setting": "Mus musculus [4]", "value": "Active"}, {"measurement": "Activity", "setting": "Rattus norvegicus [5]", "value": 48.3, "unit": "g"}, {"measurement": "inhibition", "setting": "[6]", "value": "inactive"}, {"measurement": "Activity", "setting": "Rattus norvegicus [7]", "value": 2.1, "unit": "mL"}, {"measurement": "inhibition", "setting": "[8]", "value": "inactive"}, {"measurement": "inhibition", "setting": "[9]", "value": "inactive"}, {"measurement": "inhibition", "setting": "[10]", "value": "inactive"}, {"measurement": "Activity", "setting": "Rattus norvegicus [11]", "value": 43.4, "unit": "g"}, {"measurement": "Activity", "setting": "Rattus norvegicus [12]", "value": 2.53, "unit": "mL"}, {"measurement": "Activity", "setting": "Rattus norvegicus [13]", "value": 39.1, "unit": "g"}, {"measurement": "Activity", "setting": "Rattus norvegicus [14]", "value": 35.6, "unit": "g"}, {"measurement": "Activity", "setting": "Rattus norvegicus [15]", "value": 38.2, "unit": "g"}, {"measurement": "Activity", "setting": "Rattus norvegicus [16]", "value": 52.7, "unit": "g"}, {"measurement": "Activity", "setting": "Rattus norvegicus [17]", "value": 48.4, "unit": "g"}, {"measurement": "Activity", "setting": "Rattus norvegicus [18]", "value": 53.9, "unit": "g"}, {"measurement": "IC50", "setting": "P2X purinoceptor 7", "value": 7.7, "unit": "µM"}, {"measurement": "Activity", "setting": "Rattus norvegicus [19]", "value": 36.9, "unit": "g"}, {"measurement": "inhibition", "setting": "Mus musculus [20]", "value": "Active"}, {"measurement": "inhibition", "setting": "Mus musculus [21]", "value": "Active"}, {"measurement": "Activity", "setting": "Rattus norvegicus [22]", "value": 2.06, "unit": "mL"}, {"measurement": "Activity", "setting": "Rattus norvegicus [23]", "value": 33.6, "unit": "g"}, {"measurement": "inhibition", "setting": "[24]", "value": "Active"}]}
{"compound": "O=C(NC1(C(=O)NCCc2ccccc2)C2CC3CC(C2)CC1C3)c1ccccc1", "note": "(stereo unspecified)", "values": [{"measurement": "inhibition", "setting": "Mus musculus [25]", "value": "inactive"}]}
